For data set [1], the system named is Influenza A virus. Put plainly: Antiviral activity against Influenza A virus (A/goose/Guangdong/SH7/2013(H5N1)) group-1 infected in chicken embryo fibroblast assessed as reduction in viral infection preincubated for 1 hrs followed by fibroblast infection and measured after 72 hrs by hemagglutination titre method. The data set is classed as functional, organism-based.

Data set [2] deals with Influenza A virus. Put plainly: Antiviral activity against Influenza A virus (A/chicken/Hebei/LZF/ 2014(H5N2)) group-2 infected in chicken embryo fibroblast assessed as reduction in viral infection preincubated for 1 hrs followed by fibroblast infection and measured after 72 hrs by hemagglutination titre method. The data set is classed as functional, organism-based.
The test system of data set [3] is Influenza A virus. Put plainly: Antiviral activity against Influenza A virus (A/Duck/Guangdong/674/2014 (H5N6)) group-2 infected in chicken embryo fibroblast assessed as reduction in viral infection preincubated for 1 hrs followed by fibroblast infection and measured after 72 hrs by hemagglutination titre method. The data set is classed as functional, organism-based.

In data set [4] the test system is Influenza A virus. The experiment in a line: Antiviral activity against Influenza A virus (A/goose/Jiangsu/1306/2014 (H5N8)) group-1 infected in chicken embryo fibroblast assessed as reduction in viral infection preincubated for 1 hrs followed by fibroblast infection and measured after 72 hrs by hemagglutination titre method. The format is functional, organism-based.

The nature of data set [5]: Cytotoxicity against chicken embryo fibroblast assessed as reduction in cell viability after 48 hrs by CCK8 assay. As to conditions: chicken embryo fibroblasts. Further details: species or system Gallus gallus. Summed up: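 Chicken embryo fibroblasts (1×10^5 cells/mL) were cultured 24 h at 37°C, 5% CO2, washed with serum-free DMEM, then exposed to 2-fold serial compound dilutions in 1% FBS DMEM for 48 h. CCK-8 in 1% FBS DMEM was added for 90 min and absorbance read at 450 nm. CC50 was obtained by curve fitting. Blank and cell controls were included.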

For the molecule `CCC(CC)O[C@@H]1C=C(C(=O)O)C[C@H](NC(=O)/C=C/c2ccccc2)[C@H]1NC(C)=O`, the IC50 in data set [1] is > 10 µM; in data set [2] it was > 10 µM; in data set [3] it was > 10 µM; in data set [4], 5.32 µM. For the same molecule, in data set [5], the CC50 at 48 h was > 200 µM.

Consider `CCC(CC)O[C@@H]1C=C(C(=O)O)C[C@H](NCc2ccc(C#N)cc2)[C@H]1NC(C)=O`, for which the half-inhibitory concentration (IC50) is > 10 µM in data set [1], > 10 µM in data set [3] and 0.68 µM in data set [4]. Besides, the cytotoxic concentration (CC50) at 48 h in data set [5] is > 200 µM.

Consider `CCC(CC)O[C@@H]1C=C(C(=O)O)C[C@H](NCc2ncc(-c3ccccc3)s2)[C@H]1NC(C)=O`, for which the half-inhibitory concentration (IC50) in data set [1] was > 10 µM; in data set [2], 0.41 µM; in data set [3], 4.29 µM; in data set [4], 0.49 µM. In addition, in data set [5], the cytotoxic concentration (CC50) at 48 h was > 200 µM.

Turning to `CCC(CC)O[C@@H]1C=C(C(=O)O)C[C@H](NS(=O)(=O)c2ccc(Cl)cc2)[C@H]1NC(C)=O`, the IC50 in data set [1] is > 10 µM; in data set [2], > 10 µM; in data set [3] it was > 10 µM; in data set [4], 4.76 µM. The CC50 at 48 h in data set [5] was > 200 µM.

On to `CCC(CC)O[C@@H]1C=C(C(=O)O)C[C@H](NCc2ccc(F)cc2)[C@H]1NC(C)=O`, for which the IC50 in data set [1] is > 10 µM; in data set [2], 0.11 µM; in data set [3], 4.57 µM; in data set [4] it was 0.52 µM. Besides, in data set [5], the CC50 at 48 h was > 200 µM.

On to `CCC(CC)O[C@@H]1C=C(C(=O)O)C[C@H](NCc2cccc(-c3ccsc3)c2)[C@H]1NC(C)=O`, for which the half-inhibitory concentration (IC50) in data set [2] stood at 0.07 µM; in data set [3], 2.62 µM; in data set [4], 0.056 µM. The CC50 at 48 h in data set [5] is > 200 µM.

As to `CCC(CC)O[C@@H]1C=C(C(=O)O)C[C@H](NCc2ccc(Br)cc2)[C@H]1NC(C)=O`, the IC50 in data set [1] was 2.53 µM; in data set [2] it was 0.11 µM; in data set [3], 1.99 µM. Besides, in data set [5], the CC50 at 48 h is > 200 µM.

In the case of `CCC(CC)O[C@@H]1C=C(C(=O)O)C[C@H](NC/C=C/c2ccc(N(C)C)cc2)[C@H]1NC(C)=O`, the concentration for half-maximal inhibition (IC50) in data set [1] is 1.29 µM; in data set [2], 0.065 µM; in data set [3], 2.78 µM; in data set [4] it was 0.88 µM. Moreover, in data set [5], the half-maximal cytotoxic concentration (CC50) at 48 h is > 200 µM.

Consider `CCC(CC)O[C@@H]1C=C(C(=O)O)C[C@H](NC(=O)/C=C/c2ccc(C)cc2)[C@H]1NC(C)=O`, for which the IC50 is > 10 µM in data set [1], > 10 µM in data set [2], > 10 µM in data set [3] and 4.76 µM in data set [4]. Also, in data set [5], the CC50 at 48 h was > 200 µM.

Regarding `CCC(CC)O[C@@H]1C=C(C(=O)O)C[C@H](NS(=O)(=O)c2ccc(C(C)(C)C)cc2)[C@H]1NC(C)=O`, the 50% inhibitory concentration (IC50) in data set [1], in data set [2] and in data set [3] was > 10 µM throughout. In addition, the CC50 at 48 h in data set [5] was > 200 µM.

As to `CCC(CC)O[C@@H]1C=C(C(=O)O)C[C@H](NS(=O)(=O)c2ccc3ccccc3c2)[C@H]1NC(C)=O`, the IC50 in data set [1] is > 10 µM; in data set [2], > 10 µM; in data set [3] it was > 10 µM; in data set [4], 3.23 µM. Besides, in data set [5], the CC50 at 48 h is > 200 µM.

For the molecule `CCC(CC)O[C@@H]1C=C(C(=O)O)C[C@H](NCc2cccc(F)c2)[C@H]1NC(C)=O`, the IC50 is > 10 µM in data set [1], 0.14 µM in data set [2], 3.87 µM in data set [3] and 0.49 µM in data set [4]. Besides, the CC50 at 48 h in data set [5] is > 200 µM.

As for `CCC(CC)O[C@@H]1C=C(C(=O)O)C[C@H](NS(=O)(=O)c2ccc(-c3ccccc3)cc2)[C@H]1NC(C)=O`, the IC50 in data set [1] was > 10 µM; in data set [2], > 10 µM; in data set [3], > 10 µM; in data set [4], 6.79 µM. The CC50 at 48 h in data set [5] was > 200 µM.

Turning to `CCC(CC)O[C@@H]1C=C(C(=O)O)C[C@H](NCc2ccc([N+](=O)[O-])cc2)[C@H]1NC(C)=O`, the 50% inhibitory concentration (IC50) in data set [1] is > 10 µM; in data set [2], 0.21 µM; in data set [3], 2.16 µM; in data set [4] it was 0.42 µM. Moreover, in data set [5], the CC50 at 48 h is > 200 µM.

Turning to `CCC(CC)O[C@@H]1C=C(C(=O)O)C[C@H](NC(=O)/C=C/c2ccc(OC)cc2)[C@H]1NC(C)=O`, the half-maximal inhibitory concentration (IC50) in data set [1] is > 10 µM; in data set [2] it was > 10 µM; in data set [3] it was > 10 µM; in data set [4], 8.48 µM. Also, the cytotoxic concentration (CC50) at 48 h in data set [5] was > 200 µM.

For `CCC(CC)O[C@@H]1C=C(C(=O)O)C[C@H](NCc2ccsc2)[C@H]1NC(C)=O`, the concentration for half-maximal inhibition (IC50) is > 10 µM in data set [1], 0.13 µM in data set [2], 3.58 µM in data set [3] and 0.081 µM in data set [4]. Besides, the CC50 at 48 h in data set [5] is > 200 µM.

Regarding `CCC(CC)O[C@@H]1C=C(C(=O)O)C[C@H](NC/C=C/c2ccc(OC)cc2)[C@H]1NC(C)=O`, the half-inhibitory concentration (IC50) worked out at 7.56 µM in data set [1], 0.21 µM in data set [2], 4.07 µM in data set [3] and 0.64 µM in data set [4]. Besides, the 50% cytotoxic concentration (CC50) at 48 h in data set [5] was > 200 µM.

Consider `CCC(CC)O[C@@H]1C=C(C(=O)O)C[C@H](NCc2ccc(-c3cccs3)s2)[C@H]1NC(C)=O`, for which the IC50 was > 10 µM in data set [1], 0.083 µM in data set [2], 7.12 µM in data set [3] and 0.072 µM in data set [4]. Besides, the CC50 at 48 h in data set [5] was > 200 µM.

Consider `CCC(CC)O[C@@H]1C=C(C(=O)O)C[C@H](NCc2cccc([N+](=O)[O-])c2)[C@H]1NC(C)=O`, for which the concentration for half-maximal inhibition (IC50) was > 10 µM in data set [1], 0.24 µM in data set [2], 2.16 µM in data set [3] and 0.7 µM in data set [4]. In addition, the CC50 at 48 h in data set [5] was > 200 µM.

Take `CCC(CC)O[C@@H]1C=C(C(=O)O)C[C@H](NS(=O)(=O)c2ccc(F)cc2)[C@H]1NC(C)=O`: the IC50 is > 10 µM in data set [1], > 10 µM in data set [2], > 10 µM in data set [3] and 4.25 µM in data set [4]. In data set [5], the CC50 at 48 h was > 200 µM.

Consider `CCC(CC)O[C@@H]1C=C(C(=O)O)C[C@H](NC(=O)/C=C/c2cccc(C)c2)[C@H]1NC(C)=O`, for which the IC50 in data set [1] is > 10 µM; in data set [2], > 10 µM; in data set [3], > 10 µM; in data set [4] it was 4.37 µM. Moreover, the CC50 at 48 h in data set [5] was > 200 µM.

For the molecule `CCC(CC)O[C@@H]1C=C(C(=O)O)C[C@H](NC(=O)c2ccc(-c3ccccc3)cc2)[C@H]1NC(C)=O`, the IC50 in data set [1] is > 10 µM; in data set [2], > 10 µM; in data set [3], > 10 µM; in data set [4], 3.54 µM. Also, in data set [5], the half-maximal cytotoxic concentration (CC50) at 48 h was > 200 µM.

Regarding `CCC(CC)O[C@@H]1C=C(C(=O)O)C[C@H](NS(=O)(=O)c2ccccc2)[C@H]1NC(C)=O`, the IC50 in data set [1] is > 10 µM; in data set [2] it was > 10 µM; in data set [3] it was > 10 µM; in data set [4], 4.82 µM. Further, the CC50 at 48 h in data set [5] is > 200 µM.

As to `CCC(CC)O[C@@H]1C=C(C(=O)O)C[C@H](NC(=O)c2ccccc2)[C@H]1NC(C)=O`, the IC50 in data set [1], in data set [2], in data set [3] and in data set [4] was > 10 µM throughout. Moreover, the CC50 at 48 h in data set [5] is > 200 µM.

On to `CCC(CC)O[C@@H]1C=C(C(=O)O)C[C@H](N(Cc2ccsc2)Cc2ccsc2)[C@H]1NC(C)=O`, for which the concentration for half-maximal inhibition (IC50) in data set [1] was > 10 µM; in data set [2], 0.15 µM; in data set [3] it was 3.03 µM; in data set [4] it was 0.88 µM. For the same molecule, in data set [5], the 50% cytotoxic concentration (CC50) at 48 h is > 200 µM.

Turning to `CCC(CC)O[C@@H]1C=C(C(=O)O)C[C@H](NS(=O)(=O)c2ccc(-c3cccs3)cc2)[C@H]1NC(C)=O`, the IC50 in data set [1] came to 0.29 µM; in data set [2], 0.079 µM; in data set [3], 2.39 µM; in data set [4], 0.053 µM. Also, the CC50 at 48 h in data set [5] was > 200 µM.

On to `CCC(CC)O[C@@H]1C=C(C(=O)O)C[C@H](NC(=O)/C=C/c2ccc(F)cc2)[C@H]1NC(C)=O`, for which the IC50 in data set [1] was > 10 µM; in data set [2], > 10 µM; in data set [3] it was > 10 µM; in data set [4], 5.16 µM. In addition, the CC50 at 48 h in data set [5] is > 200 µM.

As for `CCC(CC)O[C@@H]1C=C(C(=O)O)C[C@H](NCc2cccc(C(F)(F)F)c2)[C@H]1NC(C)=O`, the IC50 was > 10 µM in data set [1], 0.34 µM in data set [2], 3.17 µM in data set [3] and 0.75 µM in data set [4]. For the same molecule, in data set [5], the CC50 at 48 h is > 200 µM.

Consider `CCC(CC)O[C@@H]1C=C(C(=O)O)C[C@H](NS(=O)(=O)c2ccc(C)cc2)[C@H]1NC(C)=O`, for which the half-maximal inhibitory concentration (IC50) was > 10 µM in data set [1], > 10 µM in data set [2], > 10 µM in data set [3] and 3.12 µM in data set [4]. In addition, in data set [5], the half-maximal cytotoxic concentration (CC50) at 48 h is > 200 µM.

On to `NC(=O)c1ncn([C@@H]2O[C@H](CO)[C@@H](O)[C@H]2O)n1` [RIBAVIRIN], for which the IC50 was 4.01 µM in data set [1], > 10 µM in data set [2], 6.68 µM in data set [3] and 1.96 µM in data set [4]. Further, the CC50 at 48 h in data set [5] was > 200 µM.

(Values after ChEMBL document CHEMBL4765273 (Eur J Med Chem, 2020).)
